As usually defined, the IC50 is the concentration at which inhibition is half-maximal.

Active and inactive are the calls of the source.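 How the source made its calls: active means half-maximal inhibitory concentration IC50 of 10 µM or lower; inactive means the rest.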

Sequence of Transitional endoplasmic reticulum ATPase (Homo sapiens) (P55072 whole entry, looked up): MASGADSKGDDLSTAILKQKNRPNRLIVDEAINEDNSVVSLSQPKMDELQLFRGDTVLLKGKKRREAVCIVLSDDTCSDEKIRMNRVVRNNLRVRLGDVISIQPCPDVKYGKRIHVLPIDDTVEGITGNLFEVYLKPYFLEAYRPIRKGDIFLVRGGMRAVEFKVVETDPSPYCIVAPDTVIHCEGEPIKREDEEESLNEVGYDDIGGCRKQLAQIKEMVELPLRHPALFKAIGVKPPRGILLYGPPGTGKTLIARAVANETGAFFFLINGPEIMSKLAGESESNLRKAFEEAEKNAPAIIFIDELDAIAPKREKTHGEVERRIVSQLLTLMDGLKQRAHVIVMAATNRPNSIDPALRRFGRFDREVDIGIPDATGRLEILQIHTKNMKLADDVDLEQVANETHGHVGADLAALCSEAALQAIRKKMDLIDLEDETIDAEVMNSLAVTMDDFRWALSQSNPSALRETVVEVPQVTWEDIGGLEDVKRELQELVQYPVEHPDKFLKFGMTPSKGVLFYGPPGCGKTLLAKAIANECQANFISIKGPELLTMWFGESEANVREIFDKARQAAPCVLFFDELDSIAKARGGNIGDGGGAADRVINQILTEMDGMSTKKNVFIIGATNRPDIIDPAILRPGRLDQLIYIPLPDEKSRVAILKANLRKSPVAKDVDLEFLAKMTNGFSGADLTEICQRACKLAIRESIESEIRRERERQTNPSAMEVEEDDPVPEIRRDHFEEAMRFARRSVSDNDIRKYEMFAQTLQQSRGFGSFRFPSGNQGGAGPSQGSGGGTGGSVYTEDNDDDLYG

The first test deals with Transitional endoplasmic reticulum ATPase (Homo sapiens) (UniProt P55072). As to the kind of experiment: blockers of VCP-dependent reporter clearance – imaging, HeLa, UbG76V-GFP, round 3, SAR follow-up (AID 504649). As to conditions: HeLa UbG76V-GFP degradation. Summed up:
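Material: UbG76V-GFP reporter HeLa cells / Signal: imaged GFP fluorescence intensity, ~500 cells / Also added: MG132 4 µM reporter pre-load, removed before chase / Times: MG132 pre-treatment 1 h, GFP imaging 70–170 min into chase / Read-out basis: IC50 from percent DMSO decay rate constant / Buffer or medium: DMEM with 2.5% FBS plus cycloheximide 50 µg/mL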
Consider `COc1cccc2c(NCc3ccc(F)cc3)nc(N3CCOc4ccccc43)nc12`, for which the IC50 was 3.7 µM.
The same measure, in the same setting: the same measure for `CC(C)Nc1nc(Nc2cccc(Cl)c2)nc2ccccc12`: “inactive”.
Take `COc1cccc2c(NCc3ccccc3)nc(N3CCN(C)c4ccccc43)nc12`: the IC50 is 7.8 µM.
On the same count and under the same terms, to `COc1cccc2c(NCc3ccccc3)nc(N3CCN(C(C)=O)c4ccccc43)nc12` belongs 8 µM; to `COc1ccc(-c2cccc3c(NCc4ccccc4)nc(N4CCOc5ccccc54)nc23)cc1`, 9 µM; to `COc1cccc2c(NCc3ccccc3)nc(Nc3cccc(F)c3)nc12`, 4.8 µM.
Turning to `COc1cccc2c(NCc3ccccc3)nc(Nc3ccccc3O)nc12`, the half-inhibitory concentration (IC50) is 2.8 µM.
On the same count and under the same terms, the same measure for `COc1cccc2c(NCc3ccccc3)nc(-n3c(N)nc4c(F)cccc43)nc12`: 5.4 µM; for `COc1ccc2c(c1)nc(N)n2-c1nc(NCc2ccccc2)c2cccc(OC)c2n1`: 0.96 µM; for `c1ccc(CNc2nc(N3CCOc4ccccc43)nc3c(-c4ccccc4)cccc23)cc1`: 5 µM.
As to `c1ccc(CNc2nc(N3CCc4ccccc4C3)nc3ccccc23)cc1`, the half-inhibitory concentration (IC50) is 7 µM.
For the molecule `CN(c1ccccc1)c1nc(NCc2ccccc2)c2ccccc2n1`, the IC50 was 9.2 µM.
Still for that read-out and setting: the same measure for `COc1cccc2c(NCc3ccccc3)nc(-n3c(=O)oc4ccccc43)nc12`: 5 µM.
Still for that read-out and setting: to `COc1cccc2c(NCc3cncs3)nc(N3CCOc4ccccc43)nc12` belongs > 20 µM (inactive); to `COc1cccc2c(NCC3CCCCC3)nc(N3CCOc4ccccc43)nc12`, 8.2 µM.
Consider `Cc1nc(N2CCOc3ccccc32)nc(NCc2ccccc2)c1C`, for which the IC50 result is “inactive”.
The same measure, in the same setting: the same measure for `COc1cccc2c(NCc3ccccc3)nc(N3CCNc4ccccc43)nc12`: 3.7 µM; for `COc1cccc2c(NCc3ccccc3)nc(-n3c(N)nc4c(C)cccc43)nc12`: 2.6 µM.
On the same count and under the same terms, to `COc1cccc2c(NCc3ccccc3)nc(N3CCN(C(C)=O)CC3)nc12` belongs > 20 µM (inactive).
Still for that read-out and setting: the same measure for `c1ccc(CNc2nc(N3CCOc4ccccc43)nc3c2CCCC3)cc1`: 3.5 µM; for `COc1cccc2c(NCc3ccccc3)nc(NC(C)c3ccccc3)nc12` (stereo not given): 2.1 µM; for `OCCOc1cccc2c(NCc3ccccc3)nc(N3CCOc4ccccc43)nc12`: 3.8 µM.
As for `COc1cccc2c(NCc3ccccc3)nc(Nc3nc4ccccc4n3C)nc12`, the IC50 is 7.8 µM.
Consider `Clc1ccccc1-c1nc(N2CCCc3ccccc32)c2ccccc2n1`, for which the IC50 entry is “inactive”.
For `N#CCOc1cccc2c(NCc3ccccc3)nc(N3CCOc4ccccc43)nc12`, the IC50 is 7.7 µM.
Take `Oc1cccc2c(NCc3ccccc3)nc(N3CCOc4ccccc43)nc12`: the IC50 was 7.7 µM.
With `Nc1nc2ccccc2n1-c1nc(NCc2ccccc2)c2ccccc2n1`, the IC50 is 2.9 µM.
The same measure, in the same setting: the same measure for `COc1cccc2c(NCc3ccccn3)nc(N3CCNc4ccccc43)nc12`: “inactive”; for `COc1cccc2c(NCc3ccccc3)nc(Nc3cc(C)cc(F)c3)nc12`: 7.1 µM.
The same measure, in the same setting: the same measure for `COc1cccc2c(NCc3ccccc3N(C)C)nc(N3CCOc4ccccc43)nc12`: 4.5 µM.
As for `COc1cccc2c(NCc3cccc(N(C)C)c3)nc(N3CCOc4ccccc43)nc12`, the IC50 result was “inactive”.
Same read-out and setting: to `COc1cccc2c(NCc3ccccc3)nc(-n3c(N)nc4cc(Cl)c(Cl)cc43)nc12` belongs > 20 µM (inactive); to `COCCOc1cccc2c(NCc3ccccc3)nc(N3CCOc4ccccc43)nc12`, 6.5 µM.
Still for that read-out and setting: the same measure for `COc1cccc2c(NCc3ccccc3)nc(NCC3CCCCC3)nc12`: 4.2 µM.
On the same count and under the same terms, to `COc1cccc2c(NCc3ccccc3)nc(-n3c(N)nc4cc(F)ccc43)nc12` belongs 6.8 µM; to `c1ccc2c(c1)OCCN2c1nc(N2CCOc3ccccc32)c2ccccc2n1`, 8.1 µM.
For `c1ccc(CNc2nc(N3CCOc4ccccc43)nc3ccsc23)cc1`, the half-inhibitory concentration (IC50) is 6.4 µM.
Still for that read-out and setting: the same measure for `COc1cccc2c(NCc3ccc(O)cc3)nc(N3CCOc4ccccc43)nc12`: 7.3 µM; for `COc1cccc2c(NCc3ccccc3)nc(N3CCOc4ccccc43)nc12`: 3.3 µM.
Consider `COc1cccc2c(NCc3ccccn3)nc(N3CCOc4ccccc43)nc12`, for which the IC50 entry was “inactive”.
On the same count and under the same terms, to `COc1cccc2c(NCc3ccccc3O)nc(N3CCOc4ccccc43)nc12` belongs 6 µM; to `COc1cccc2c(NCc3ccccc3)nc(Nc3nc4ccccc4s3)nc12`, “inactive”; to `Nc1nc2ccccc2n1-c1nc2c(c(NCc3ccccc3)n1)CCCC2`, 1.8 µM.
On to `CCN(CC)CCOc1cccc2c(NCc3ccccc3)nc(N3CCOc4ccccc43)nc12`, for which the IC50 is 5.3 µM.
The same measure, in the same setting: to `COc1cccc2c(NCc3ccccc3)nc(NCc3cncs3)nc12` belongs “inactive”; to `COc1cccc2c(NCc3ccccc3)nc(Nc3cccc(Cl)c3)nc12`, 5.4 µM.
Still for that read-out and setting: to `Nc1nc2ccccc2n1-c1nccc(NCc2ccccc2)n1` belongs “inactive”.
Same read-out and setting: the same measure for `COc1cccc2c(NCc3cccs3)nc(N3CCOc4ccccc43)nc12`: 3 µM; for `COc1cccc2c(NCc3ccccc3)nc(-n3c(N)nc4cc(C)ccc43)nc12`: 2.5 µM.
In the case of `COc1cccc2c(NCc3ccccc3)nc(N(C)Cc3ccccc3)nc12`, the IC50 is > 20 µM (inactive).
On the same count and under the same terms, to `COc1cccc2c(NCc3ccccc3)nc(-n3c(N)nc4ccccc43)nc12` belongs 0.9 µM; to `COc1cccc2c(NCc3ccccc3)nc(NCc3cccs3)nc12`, 1.8 µM.

Staying with this test, now noted: HeLa UbG76V-GFP degradation, at 20 µM (top of the series).
Turning to `COc1cccc2c(NCc3ccccc3)nc(-n3cnc4ccccc43)nc12`, the inhibition result was “inactive”.
On the same count and under the same terms, the same measure for `COc1cccc2c(NCc3ccccc3)nc(NC(N)=O)nc12`: “inactive”; for `COc1cccc2c(NCc3ccccc3)nc(-n3c(N)nc4cc(C)c(C)cc43)nc12`: “inactive”.

The record behind these values is PubChem BioAssay AID504649 (Molecular Libraries Program, Specialized Chemistry Center, …, 2011).
